Assay results: paper PMC3508427 (The British journal of nutrition, 2009)

Legend:
[1] = Plasma pharmacokinetics of total flavanones; assay type: in vivo, human; settings: fruit or juice
Method in brief: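 Randomised cross-over in twenty volunteers on a flavonoid-avoidance diet, given single orange juice (300 g) or fruit portions. Drinking withheld 1·5 h and eating 4 h. Heparinised blood taken at 15, 30, 45 min and 1–48 h, centrifuged, and ascorbate added (final 1 mM). Plasma (pH 5·0) hydrolysed with β-glucuronidase and sulfatase for 2 h at 37°C. Total naringenin and hesperetin measured by C18 SPE and reversed-phase HPLC.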

[2] = assay type: in vivo, human; settings: orange juice, n 129, linear model
Method in brief: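 Extended cohort of 129 subjects given a single 300 g orange juice dose. Urine collected as 24 h fractions: the day before, then for 48 h after, into bottles holding 1 g ascorbic acid. Volumes recorded. Urine (pH 5·0) hydrolysed with β-glucuronidase (10 000 units) and sulfatase (1000 units) for 2 h at 37°C, with galangin as internal standard. Measured by C18 SPE and HPLC, expressed as % of flavanone dose.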

[3] = cited from earlier work
[4] = cited from earlier work; remark: listed apart in the source

COc1ccc([C@@H]2CC(=O)c3c(O)cc(O)cc3O2)cc1O [hesperetin]
time of major peak in plasma profile [1]: about 6 h | decrease in urinary excretion between the ages of 20 and 80 years [2]: 4%

COc1ccc([C@@H]2CC(=O)c3c(O)cc(O[C@@H]4O[C@H](CO[C@@H]5O[C@@H](C)[C@H](O)[C@@H](O)[C@H]5O)[C@@H](O)[C@H](O)[C@H]4O)cc3O2)cc1O [hesperidin, 7-O-rutinoside of hesperetin]
mean urinary yield [3]: > 8% | time to peak plasma concentration [4]: about 6 h

O=C1C[C@@H](c2ccc(O)cc2)Oc2cc(O)cc(O)c21 [naringenin]
time of major peak in plasma profile [1]: about 6 h

C[C@@H]1O[C@@H](O[C@H]2[C@H](Oc3cc(O)c4c(c3)O[C@H](c3ccc(O)cc3)CC4=O)O[C@H](CO)[C@@H](O)[C@@H]2O)[C@H](O)[C@H](O)[C@H]1O [naringin]
mean urinary yield [3]: > 8% | time to peak plasma concentration [4]: about 6 h

OC[C@H]1O[C@@H](Oc2cc3c(O)cc(O)cc3[o+]c2-c2ccc(O)cc2)[C@H](O)[C@@H](O)[C@@H]1O [pelargondin-3-glucoside]
time to peak plasma concentration [4]: about 1 h

C[C@@H]1O[C@@H](OC[C@H]2O[C@@H](Oc3c(-c4ccc(O)c(O)c4)oc4cc(O)cc(O)c4c3=O)[C@H](O)[C@@H](O)[C@@H]2O)[C@H](O)[C@H](O)[C@H]1O [rutin, quercetin rutinoside]
time to peak plasma concentration [4]: about 6 h
